Assay results reported in ChEMBL document CHEMBL4002610, “Design, synthesis and biological activity evaluation of novel 2,6-difluorobenzamide derivatives through FtsZ inhibition” (2017).
Converted amounts (≈) assume the structure as drawn.

Tests used:
[1] = molecular target: T1, Cell division protein FtsZ (Staphylococcus aureus) (UniProt P0A031); experiment: Inhibition of FtsZ in Staphylococcus aureus ATCC 25923 assessed as decrease in cell division by measuring lowest compound concentration at which bacterial ballooning is observed after 5 hrs by phase-contrast light microscopy
T1 sequence (whole entry): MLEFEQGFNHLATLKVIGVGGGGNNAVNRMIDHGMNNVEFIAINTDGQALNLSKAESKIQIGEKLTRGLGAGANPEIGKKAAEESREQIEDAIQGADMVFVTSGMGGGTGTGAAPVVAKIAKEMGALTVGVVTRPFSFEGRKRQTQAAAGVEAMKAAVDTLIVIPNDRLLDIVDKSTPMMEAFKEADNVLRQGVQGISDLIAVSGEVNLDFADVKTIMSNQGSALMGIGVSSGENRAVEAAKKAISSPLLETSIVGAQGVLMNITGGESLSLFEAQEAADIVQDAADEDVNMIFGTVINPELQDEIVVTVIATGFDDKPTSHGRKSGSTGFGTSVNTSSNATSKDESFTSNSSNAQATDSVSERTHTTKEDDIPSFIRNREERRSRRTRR
Outline: (§1)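 Cell division inhibition scored by cell morphology under phase-contrast light microscopy. B. subtilis ATCC9372, E. coli ATCC25922 and S. aureus ATCC25923 were exposed to compound. The lowest concentration giving filamentation (B. subtilis, E. coli) or ballooning (S. aureus) was recorded as the cell division inhibitory concentration.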

Staphylococcus aureus [2] = experiment: Antibacterial activity against penicillin-resistant Staphylococcus aureus clinical isolate after 24 hrs by broth microdilution method; type: functional
Staphylococcus aureus [3] = experiment: Antibacterial activity against Staphylococcus aureus ATCC 29213 after 24 hrs by broth microdilution method; type: functional; conditions: ATCC 29213, 24 h
Outline: (§2)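 MIC by standard broth microdilution per NCCLS guidance. Strain panel: B. subtilis ATCC9372 and S. aureus ATCC25923 as standard susceptible strains, S. aureus ATCC29213 as […], S. pyogenes PS as penicillin-susceptible, S. pneumoniae ATCC49619 as standard susceptible, alongside Gram-negative strains.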

[4] = tested on: Escherichia coli ATCC 25922; experiment: Inhibition of FtsZ in Escherichia coli ATCC 25922 assessed as decrease in cell division by measuring lowest compound concentration at which bacterial filamentation is observed after 5 hrs by phase-contrast light microscopy; outline: as §1
Bacillus subtilis [5] = experiment: Inhibition of FtsZ in Bacillus subtilis ATCC 9372 assessed as decrease in cell division by measuring lowest compound concentration at which bacterial filamentation is observed after 5 hrs by phase-contrast light microscopy; outline: as §1
Escherichia coli = experiment: Antibacterial activity against Escherichia coli ATCC 25922 after 24 hrs by broth microdilution method; type: functional; conditions: ATCC 25922, 24 h; outline: as §2
Streptococcus pyogenes = experiment: Antibacterial activity against penicillin-susceptible Streptococcus pyogenes after 24 hrs by broth microdilution method; type: functional; outline: as §2
Streptococcus pneumoniae = experiment: Antibacterial activity against Streptococcus pneumoniae ATCC 49619 after 24 hrs by broth microdilution method; type: functional; conditions: ATCC 49619, 24 h; outline: as §2
Staphylococcus aureus [6] = experiment: Antibacterial activity against Staphylococcus aureus ATCC 25923 after 24 hrs by broth microdilution method; type: functional; conditions: ATCC 25923, 24 h; outline: as §2
Bacillus subtilis [7] = experiment: Antibacterial activity against Bacillus subtilis ATCC 9372 after 24 hrs by broth microdilution method; type: functional; conditions: ATCC 9372, 24 h; outline: as §2
Pseudomonas aeruginosa = experiment: Antibacterial activity against Pseudomonas aeruginosa ATCC 27853 after 24 hrs by broth microdilution method; type: functional; conditions: ATCC 27853, 24 h; outline: as §2

SMILES | INH [1] | MIC (Staphylococcus aureus [2]) | MIC (Staphylococcus aureus [3]) | INH [4] | INH (Bacillus subtilis [5]) | MIC (Escherichia coli) | MIC (Streptococcus pyogenes) | MIC (Streptococcus pneumoniae) | MIC (Staphylococcus aureus [6]) | MIC (Bacillus subtilis [7]) | MIC (Pseudomonas aeruginosa)
CCC(C)Oc1ccc(F)c(C(N)=O)c1F (configuration not stated) | 32 µg/mL | 128 µg/mL (≈ 558 µM) | 128 µg/mL (≈ 558 µM) | 64 µg/mL | 128 µg/mL | 128 µg/mL (≈ 558 µM) | > 128 µg/mL | 128 µg/mL (≈ 558 µM) | 64 µg/mL (≈ 279 µM) | 128 µg/mL (≈ 558 µM) | 128 µg/mL (≈ 558 µM)
CCOC(=O)COc1ccc(F)c(C(N)=O)c1F | 64 µg/mL | 256 µg/mL (≈ 988 µM) | 256 µg/mL (≈ 988 µM) | 64 µg/mL | 32 µg/mL | 128 µg/mL (≈ 494 µM) | > 128 µg/mL | 128 µg/mL (≈ 494 µM) | 128 µg/mL (≈ 494 µM) | 64 µg/mL (≈ 247 µM) | 128 µg/mL (≈ 494 µM)
NC(=O)c1c(F)ccc(OCCCCCCCl)c1F | 0.5 µg/mL | 8 µg/mL (≈ 27.4 µM) | 16 µg/mL (≈ 54.8 µM) | 128 µg/mL | 0.25 µg/mL | 256 µg/mL (≈ 878 µM) | > 128 µg/mL | 128 µg/mL (≈ 439 µM) | 2 µg/mL (≈ 6.86 µM) | 0.5 µg/mL (≈ 1.71 µM) | 256 µg/mL (≈ 878 µM)
NC(=O)c1c(F)ccc(OC2CCCCC2)c1F | 128 µg/mL | 256 µg/mL (≈ 1000 µM) | 256 µg/mL (≈ 1000 µM) | 64 µg/mL | 64 µg/mL | 128 µg/mL (≈ 501 µM) | > 128 µg/mL | 128 µg/mL (≈ 501 µM) | 128 µg/mL (≈ 501 µM) | 64 µg/mL (≈ 251 µM) | 128 µg/mL (≈ 501 µM)
CCCCC(CC)COc1ccc(F)c(C(N)=O)c1F (configuration not stated) | 0.25 µg/mL | 8 µg/mL (≈ 28 µM) | 8 µg/mL (≈ 28 µM) | 64 µg/mL | 0.125 µg/mL | 256 µg/mL (≈ 897 µM) | > 128 µg/mL | 64 µg/mL (≈ 224 µM) | 1 µg/mL (≈ 3.5 µM) | 0.25 µg/mL (≈ 0.876 µM) | 128 µg/mL (≈ 449 µM)
NC(=O)c1c(F)ccc(O)c1F | 2050 µg/mL | 1020 µg/mL (≈ 5920 µM) | 512 µg/mL (≈ 2960 µM) | 512 µg/mL | 1020 µg/mL | 512 µg/mL (≈ 2960 µM) | > 4100 µg/mL | 4100 µg/mL (≈ 23700 µM) | 1020 µg/mL (≈ 5920 µM) | 1020 µg/mL (≈ 5920 µM) | 512 µg/mL (≈ 2960 µM)
NC(=O)c1c(F)ccc(OCc2nc3cc([N+](=O)[O-])ccc3[nH]2)c1F | 128 µg/mL | 512 µg/mL (≈ 1470 µM) | 256 µg/mL (≈ 735 µM) | 128 µg/mL | 64 µg/mL | 512 µg/mL (≈ 1470 µM) | 1020 µg/mL (≈ 2940 µM) | 256 µg/mL (≈ 735 µM) | 512 µg/mL (≈ 1470 µM) | 64 µg/mL (≈ 184 µM) | 256 µg/mL (≈ 735 µM)
CC(C)Oc1ccc(F)c(C(N)=O)c1F | 128 µg/mL | 256 µg/mL (≈ 1190 µM) | 256 µg/mL (≈ 1190 µM) | 64 µg/mL | 128 µg/mL | 256 µg/mL (≈ 1190 µM) | > 128 µg/mL | 128 µg/mL (≈ 595 µM) | 256 µg/mL (≈ 1190 µM) | 256 µg/mL (≈ 1190 µM) | 128 µg/mL (≈ 595 µM)
COc1cc(/C=C/C(=O)CC(=O)/C=C/c2ccc(O)c(OC)c2)ccc1O [CURCUMIN] | 1020 µg/mL | 4100 µg/mL (≈ 11100 µM) | 4100 µg/mL (≈ 11100 µM) | 256 µg/mL | 16 µg/mL | 512 µg/mL (≈ 1390 µM) | > 4100 µg/mL | > 4100 µg/mL | 2050 µg/mL (≈ 5560 µM) | 32 µg/mL (≈ 86.9 µM) | 4100 µg/mL (≈ 11100 µM)
NC(=O)c1c(F)ccc(OCCCn2cnc3ccccc32)c1F | 256 µg/mL | 1020 µg/mL (≈ 3090 µM) | 512 µg/mL (≈ 1550 µM) | 512 µg/mL | 512 µg/mL | 512 µg/mL (≈ 1550 µM) | 1020 µg/mL (≈ 3090 µM) | 512 µg/mL (≈ 1550 µM) | 1020 µg/mL (≈ 3090 µM) | 1020 µg/mL (≈ 3090 µM) | 512 µg/mL (≈ 1550 µM)
NC(=O)c1c(F)ccc(OCCCCCn2cnc3cc([N+](=O)[O-])ccc32)c1F | – | 2050 µg/mL (≈ 5060 µM) | 1020 µg/mL (≈ 2530 µM) | 256 µg/mL | 32 µg/mL | 512 µg/mL (≈ 1270 µM) | 1020 µg/mL (≈ 2530 µM) | 512 µg/mL (≈ 1270 µM) | 512 µg/mL (≈ 1270 µM) | 512 µg/mL (≈ 1270 µM) | 512 µg/mL (≈ 1270 µM)
NC(=O)c1c(F)ccc(OCCCn2cnc3cc([N+](=O)[O-])ccc32)c1F | 1020 µg/mL | 1020 µg/mL (≈ 2720 µM) | 512 µg/mL (≈ 1360 µM) | 512 µg/mL | 128 µg/mL | 1020 µg/mL (≈ 2720 µM) | 512 µg/mL (≈ 1360 µM) | 512 µg/mL (≈ 1360 µM) | 1020 µg/mL (≈ 2720 µM) | 256 µg/mL (≈ 680 µM) | 512 µg/mL (≈ 1360 µM)
NC(=O)c1c(F)ccc(OCCCCCCBr)c1F | 1 µg/mL | 2 µg/mL (≈ 5.95 µM) | 2 µg/mL (≈ 5.95 µM) | 64 µg/mL | 0.5 µg/mL | 128 µg/mL (≈ 381 µM) | 64 µg/mL (≈ 190 µM) | > 128 µg/mL | 1 µg/mL (≈ 2.97 µM) | 1 µg/mL (≈ 2.97 µM) | 128 µg/mL (≈ 381 µM)
